Results from ChEMBL document CHEMBL3585284, “Preparation and biological evaluation of conformationally constrained BACE1 inhibitors” (Bioorg Med Chem, 2015).

Legend:
[1] = test system: P-gp; test: Efflux ratio in P-gp expressing MDCK cells; type: ADME, cell-based, Canis lupus familiaris; conditions: dog, MDCK-MDR1
[2] = Dissociation constant, pKa of the compound; type: physicochemical
[3] = test system: P-gp; test: Permeability in P-gp expressing MDCK cells; type: ADME, cell-based, Canis lupus familiaris; conditions: dog, MDCK-MDR1; read-out: permeability
[4] = Drug metabolism in mouse microsomes; type: ADME, Microsome
[5] = test system: Brain; test: Drug level in brain of PDAPP (V717F) transgenic mouse at 100 mg/kg, sc; type: ADME, organism-based; conditions: in vivo, read-out: Drug uptake
Summary of the method: (§1)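 Brain and plasma samples from PDAPP mice dosed subcutaneously were homogenized (brain) and mixed with methanol/acetonitrile (1:1, v/v) containing internal standard to precipitate protein. After centrifugation, supernatant was diluted 4-fold with water/methanol (1:1, v/v). Drug was quantified against calibration standards by LC–MS/MS on a C18 column.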

[6] = test system: Plasma; test: Plasma concentration in PDAPP (V717F) transgenic mouse at 100 mg/kg, sc; type: ADME, organism-based; conditions: in vivo; summary of the method: as §1

SMILES	efflux ratio [1]	pKa [2]	Papp [3] [×10⁻⁶ cm/s]	Drug metabolism [4]	concentration [5] [µM]	concentration [6] [µM]
Cl.NC1=NC2CCC(NC(=O)c3cccc(Cl)c3)CC2CS1 (stereo not given)	10	9.7	2.9			
NC1=NC2CCC(OC(=O)c3cccc(Cl)c3)CC2CS1.O=C(O)C(F)(F)F (stereo not given)	2.7		7.2			
NC1=NC2CCC(NC(=O)c3cccc(Cl)c3)CC2CS1 (stereo not given)				metabolite_notdetected	0.75	9.3
NC1=NC23CCC(NC(=O)c4cccc(Cl)c4)CC2(COC3)CS1 (racemic)		8.2				

Now from value to molecule:

efflux ratio [1]	pKa [2]	Papp [3] [×10⁻⁶ cm/s]	Drug metabolism [4]	concentration [5] [µM]	concentration [6] [µM]	SMILES
8.5	9	2.2				Cl.NC1=N[C@]23CC[C@H](NC(=O)c4cccc(Cl)c4)C[C@@H]2[C@@H](COC3)S1
			metabolite_notdetected	0.61	6.7	NC1=N[C@]23CC[C@H](NC(=O)c4cccc(Cl)c4)C[C@@H]2[C@@H](COC3)S1
